Test results: ChEMBL document CHEMBL4270570 (Eur J Med Chem, 2018)

What was measured:
[1] = system: Human immunodeficiency virus 1; assay: Antiviral activity against HIV1 infected in CD4/CXCR4/CCR5 expressing human P4R5 MAGI cells preincubated with cells for 24 hrs followed by viral infection measured after 48 hrs by beta-galactosidase reporter gene assay; format: functional, organism-based
[2] = molecular target: Human immunodeficiency virus type 1 reverse transcriptase (Human immunodeficiency virus 1, UniProt Q72547); assay: Inhibition of HIV1 reverse transcriptase RNaseH activity using 3'-fluorescein/5'-Dabcyl labeled HTS-1 substrate
[3] = molecular target: Human immunodeficiency virus type 1 integrase (Human immunodeficiency virus 1, UniProt Q7ZJM1); assay: Inhibition of HIV integrase strand transfer activity using 5'-biotin/3'-Cy5-labeled DNA substrate preincubated for 5 mins followed by substrate addition measured after 30 mins by HTS assay
[4] = Cytotoxicity against human P4R5 MAGI cells; format: cell-based
Method in brief: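 P4R5 cells express CD4, CXCR4, CCR5 and an HIV LTR-driven β-galactosidase reporter. They were seeded at 4×10^3 cells per well in DMEM/10% FBS with puromycin (1 µg/mL).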

[5] = molecular target: Gag-Pol polyprotein (Human immunodeficiency virus type 1 group M subtype B (isolate HXB2)(HIV-1), UniProt P04585); assay: Inhibition of HIV1 reverse transcriptase polymerase activity using 18 nucleotide DNA primer and 100 nucleotide DNA template after 30 mins; design: species or system Human immunodeficiency virus 1
Method in brief: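 Full-length RT at 20 nM with 40 nM template/primer (18-nt DNA primer on 100-nt DNA template) and 10 µM dNTPs in 50 mM Tris pH 7.8, 50 mM NaCl. Started with 6 mM MgCl2, with 1% DMSO and increasing compound concentrations. Primer extension ran 30 min at 37 °C and was stopped with 100 mM EDTA.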

[6] = Effective permeability of the compound at 10 uM after 5 hrs by PAMPA; format: ADME
Method in brief: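 Lipid-precoated PAMPA plates thawed 30 min at room temperature. Compounds diluted from 10 mM DMSO stock into DPBS to 10 µM final and placed in donor wells, with DPBS in acceptor wells. Incubated 5 h at 25 °C without agitation. Donor and acceptor concentrations measured by LC-MS/MS. Pe calculated from acceptor and equilibrium concentrations, filter area 0.3 cm² and well volumes.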

Chain of Human immunodeficiency virus type 1 integrase (Q7ZJM1 whole entry): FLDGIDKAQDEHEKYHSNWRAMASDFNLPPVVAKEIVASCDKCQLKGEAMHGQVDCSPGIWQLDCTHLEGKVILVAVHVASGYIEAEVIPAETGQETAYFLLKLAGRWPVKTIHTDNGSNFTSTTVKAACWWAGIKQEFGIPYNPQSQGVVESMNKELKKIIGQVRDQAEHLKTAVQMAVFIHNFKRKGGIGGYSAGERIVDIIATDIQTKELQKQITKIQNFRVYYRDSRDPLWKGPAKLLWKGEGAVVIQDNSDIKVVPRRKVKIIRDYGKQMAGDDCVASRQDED

Row | Compound | EC50 [1] | IC50 [2] | IC50 [3] | CC50 [4] | IC50 [5] | Peff [6]
1 | COc1cccc(-c2ccc(Sc3cc(=O)n(O)c(=O)[nH]3)cc2)c1 | 7.7 µM | 0.005 µM | > 1 µM | > 100 µM | 10 µM | –
2 | CCc1ccc(Sc2cc(=O)n(O)c(=O)[nH]2)cc1 | 11 µM | 0.01 µM | 1.3 µM | > 100 µM | > 10 µM | –
3 | O=c1cc(Sc2ccc([N+](=O)[O-])cc2)[nH]c(=O)n1O | > 20 µM | 0.012 µM | 3.4 µM | > 100 µM | > 10 µM | 0.032 ×10⁻⁶ cm/s
4 | COc1ccc(-c2ccc(Sc3cc(=O)n(O)c(=O)[nH]3)cc2)cc1 | 10 µM | 0.006 µM | > 100 µM | > 100 µM | 10 µM | –
5 | O=c1cc(Sc2ccccc2)[nH]c(=O)n1O | 11 µM | 0.016 µM | 1.1 µM | > 100 µM | > 10 µM | –
6 | O=c1cc(Sc2ccc(-c3ccc(C(F)(F)F)cc3)cc2)[nH]c(=O)n1O | 12 µM | 0.039 µM | > 1 µM | > 100 µM | 8.4 µM | –
7 | COc1ccccc1Sc1cc(=O)n(O)c(=O)[nH]1 | 9 µM | 0.017 µM | 8.4 µM | > 100 µM | > 10 µM | –
8 | O=c1cc(Sc2cccc(F)c2)[nH]c(=O)n1O | 9.1 µM | 0.014 µM | 0.49 µM | > 100 µM | > 10 µM | –
9 | O=c1cc(Sc2ccc(O)cc2)[nH]c(=O)n1O | > 20 µM | 0.011 µM | 1.6 µM | > 100 µM | > 10 µM | –
10 | O=c1cc(Sc2cccc3ccccc23)[nH]c(=O)n1O | 6.3 µM | 0.007 µM | 0.79 µM | > 100 µM | 10 µM | –
11 | O=c1cc(Sc2cccc(Cl)c2)[nH]c(=O)n1O | 6.3 µM | 0.011 µM | 0.59 µM | > 100 µM | > 10 µM | –
12 | Cc1cc(-c2ccc(Sc3cc(=O)n(O)c(=O)[nH]3)cc2)ccc1F | 18 µM | 0.005 µM | > 10 µM | > 100 µM | > 10 µM | –
13 | O=c1cc(Sc2cccc(-c3ccc(Cl)cc3)c2)[nH]c(=O)n1O | 10 µM | 0.005 µM | > 1 µM | > 100 µM | 7.8 µM | –
14 | O=c1cc(Sc2ccccc2C(F)(F)F)[nH]c(=O)n1O | 6.6 µM | 0.012 µM | 0.88 µM | > 100 µM | > 10 µM | –
15 | O=c1cc(Sc2cccc(-c3ccc(C(F)(F)F)cc3)c2)[nH]c(=O)n1O | 11 µM | 0.007 µM | > 0.14 µM | > 100 µM | 10 µM | –
16 | O=c1cc(Sc2cccc(Br)c2)[nH]c(=O)n1O | 8.2 µM | 0.011 µM | 1.2 µM | > 100 µM | > 10 µM | –
17 | COc1ccc(-c2ccc(Sc3cc(=O)n(O)c(=O)[nH]3)cc2)cc1OC | > 20 µM | 0.004 µM | 0.33 µM | > 100 µM | 10 µM | 0.9 ×10⁻⁶ cm/s
18 | O=c1cc(Sc2ccccc2-c2ccc(C(F)(F)F)cc2)[nH]c(=O)n1O | 7 µM | 0.013 µM | > 100 µM | > 100 µM | > 10 µM | –
19 | O=c1cc(Sc2ccc(-c3ccc(O)cc3)cc2)[nH]c(=O)n1O | > 20 µM | 0.004 µM | 0.17 µM | > 100 µM | > 10 µM | 0.039 ×10⁻⁶ cm/s
20 | Cc1ccc(-c2ccc(Sc3cc(=O)n(O)c(=O)[nH]3)cc2)cc1 | 7.5 µM | 0.006 µM | > 1 µM | > 100 µM | 7 µM | –
21 | COc1ccc(Sc2cc(=O)n(O)c(=O)[nH]2)cc1 | > 20 µM | 0.012 µM | 3.6 µM | > 100 µM | > 10 µM | –
22 | O=c1cc(Sc2ccc(Br)cc2)[nH]c(=O)n1O | – | 0.01 µM | – | – | 7 µM | –
23 | COc1ccc(-c2ccc(Sc3cc(=O)n(O)c(=O)[nH]3)cc2)cc1F | 8 µM | 0.004 µM | > 0.14 µM | > 100 µM | 6.8 µM | –

Row | Compound | EC50 [1] | IC50 [2] | IC50 [3] | CC50 [4] | IC50 [5] | Peff [6]
24 | O=c1cc(Sc2ccc(C(F)(F)F)cc2)[nH]c(=O)n1O | > 20 µM | 0.031 µM | > 10 µM | > 100 µM | > 10 µM | –
25 | O=c1cc(Sc2ccc(-c3cccc(F)c3)cc2)[nH]c(=O)n1O | 7.2 µM | 0.005 µM | > 1 µM | > 100 µM | 10 µM | –
26 | O=c1cc(Sc2ccccc2-c2ccc(F)cc2)[nH]c(=O)n1O | 11 µM | 0.012 µM | > 100 µM | > 100 µM | > 10 µM | –
27 | O=c1cc(Sc2ccc(-c3ccc(Cl)cc3)cc2)[nH]c(=O)n1O | 16 µM | 0.007 µM | > 1 µM | > 100 µM | > 10 µM | –
28 | O=c1cc(Sc2cccc(-c3cccc(F)c3)c2)[nH]c(=O)n1O | 6.5 µM | 0.006 µM | 0.24 µM | > 100 µM | 9.6 µM | –
29 | Cc1ccc(Sc2cc(=O)n(O)c(=O)[nH]2)cc1 | > 20 µM | 0.033 µM | 2.8 µM | > 100 µM | > 10 µM | 0.92 ×10⁻⁶ cm/s
30 | O=c1[nH]c(Sc2ccc(Br)cc2)c(Br)c(=O)n1O | – | 0.07 µM | – | – | 5 µM | –
31 | O=c1cc(Sc2ccc(-c3ccccc3)cc2)[nH]c(=O)n1O | – | 0.09 µM | – | – | 3.2 µM | –
32 | O=c1cc(Sc2ccccc2Br)[nH]c(=O)n1O | 6.5 µM | 0.008 µM | 1.1 µM | > 100 µM | > 10 µM | –
33 | O=c1cc(Sc2cccc(-c3ccc(F)c(Cl)c3)c2)[nH]c(=O)n1O | 11 µM | 0.005 µM | > 1 µM | > 100 µM | 5.6 µM | –
34 | O=c1[nH]c(Sc2ccc(Br)cc2)c(I)c(=O)n1O | – | 0.12 µM | – | – | 0.46 µM | –
35 | O=c1cc(Sc2cccc(-c3ccc(F)cc3)c2)[nH]c(=O)n1O | 5 µM | 0.005 µM | > 0.14 µM | > 100 µM | 9.9 µM | –
36 | COc1cccc(Sc2cc(=O)n(O)c(=O)[nH]2)c1 | 16 µM | 0.013 µM | 2.7 µM | > 100 µM | > 10 µM | –
37 | O=c1cc(Sc2ccc(-c3cccc(C(F)(F)F)c3)cc2)[nH]c(=O)n1O | > 20 µM | 0.008 µM | > 100 µM | > 100 µM | > 10 µM | –
38 | O=c1cc(Sc2ccc(F)cc2)[nH]c(=O)n1O | > 20 µM | 0.037 µM | 6.8 µM | > 100 µM | > 10 µM | –
39 | O=c1cc(Sc2cccc(-c3cccc(C(F)(F)F)c3)c2)[nH]c(=O)n1O | 8.3 µM | 0.007 µM | > 1 µM | > 100 µM | 7.7 µM | –
40 | O=c1cc(Sc2ccccc2F)[nH]c(=O)n1O | 4.7 µM | 0.015 µM | 0.77 µM | > 100 µM | > 10 µM | –
41 | COc1cccc(-c2ccc(Nc3cc(=O)n(O)c(=O)[nH]3)cc2)c1 | > 25 µM | – | – | > 25 µM | – | –
42 | O=c1cc(Sc2ccc(Cl)cc2)[nH]c(=O)n1O | > 20 µM | 0.012 µM | 0.64 µM | > 100 µM | > 10 µM | 0.35 ×10⁻⁶ cm/s
43 | COc1cc(OC)cc(-c2ccc(Sc3cc(=O)n(O)c(=O)[nH]3)cc2)c1 | 17 µM | 0.006 µM | > 100 µM | > 100 µM | > 10 µM | –
44 | O=c1cc(Sc2ccc(-c3ccc(F)cc3)cc2)[nH]c(=O)n1O | 12 µM | 0.006 µM | > 1 µM | > 100 µM | > 10 µM | –
45 | O=c1cc(Sc2cccc(C(F)(F)F)c2)[nH]c(=O)n1O | 6.2 µM | 0.013 µM | 0.88 µM | > 100 µM | > 10 µM | –
46 | CCc1ccccc1Sc1cc(=O)n(O)c(=O)[nH]1 | 6.2 µM | 0.01 µM | 0.75 µM | > 100 µM | > 10 µM | –
